Reference: ChEMBL document CHEMBL2046423, “NOSH-Aspirin: A Novel Nitric Oxide-Hydrogen Sulfide-Releasing Hybrid: A New Class of Anti-inflammatory Pharmaceuticals” (ACS Med Chem Lett, 2012)
Active and inactive are the calls of the source. The calls are words filed in the database; no cut-off is given here.

Tests used:
HCT-15 = assay: Cytotoxicity against COX deficient human HCT15 cells after 24 hrs by MTT assay; assay type: functional, cell-based; details: HCT-15, 24 h
Outline: (§1)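 Human cancer cell lines were exposed to compound and cell viability was read at 24 h. IC50 values were calculated from the viability data. Mean ± SEM of at least four experiments, each run in triplicate.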

LNCaP = assay: Cytotoxicity against human LNCAP cells after 24 hrs by MTT assay; assay type: functional, cell-based; outline: as §1
MDA-MB-231 = assay: Cytotoxicity against ER deficient human MDA-MB-231 cells after 24 hrs by MTT assay; assay type: functional, cell-based; details: MDA-MB-231, 24 h; outline: as §1
MIA PaCa-2 = assay: Cytotoxicity against COX deficient human MIAPaCa2 cells after 24 hrs by MTT assay; assay type: functional, cell-based; details: MIA PaCa-2, 24 h; outline: as §1
Rattus norvegicus [1] = assay: Antiinflammatory activity in rat assessed as reduction of carrageenan-induced PGE2 level in paw exudates at 0.21 mmol/kg by […] (reference value: 82 +/- 2 pg/mg); assay type: functional
SK-BR-3 = assay: Cytotoxicity against ER deficient human SKBR3 cells after 24 hrs by MTT assay; assay type: functional, cell-based; details: SK-BR-3, 24 h; outline: as §1
SW480 = assay: Cytotoxicity against human SW480 cells expressing COX1 after 24 hrs by MTT assay; assay type: functional, cell-based; details: SW480, 24 h; outline: as §1
BXPC-3 = assay: Cytotoxicity against human BxPC3 cells expressing COX1 and COX2 after 24 hrs by MTT assay; assay type: functional, cell-based; details: BXPC-3, 24 h; outline: as §1
Jurkat = assay: Cytotoxicity against human Jurkat cells expressing COX1 and COX2 after 24 hrs by MTT assay; assay type: functional, cell-based; outline: as §1
A549 = assay: Cytotoxicity against human A549 cells after 24 hrs by MTT assay; assay type: functional, cell-based; details: A549, 24 h; outline: as §1
Rattus norvegicus [2] = assay: Antiinflammatory activity in rat assessed as reduction of carrageenan-induced paw volume at 0.56 mmol/kg after 1 to 3 hrs; assay type: functional
Rattus norvegicus [3] = assay: Antiinflammatory activity in rat assessed as increase of carrageenan-induced TNFalpha level in plasma at 0.56 mmol/kg by ELISA; assay type: functional
Rattus norvegicus [4] = assay: Antiinflammatory activity in rat assessed as reduction of carrageenan-induced paw volume at 0.56 mmol/kg after 1 hr; assay type: functional
MCF7 = assay: Cytotoxicity against human MCF7 cells expressing ER after 24 hrs by MTT assay; assay type: functional, cell-based; details: MCF7, 24 h; outline: as §1
Rattus norvegicus [5] = assay: Antiinflammatory activity in rat assessed as reduction of carrageenan-induced paw volume at 0.56 mmol/kg after 6 hrs; assay type: functional
HT-29 [6] = assay: Cytotoxicity against human HT-29 cells expressing COX1 and COX2 after 24 hrs by MTT assay; assay type: functional, cell-based; details: HT-29, 24 h; outline: as §1
HT-29 [7] = assay: Ratio of aspirin IC50 to compound IC50 for human HT-29 cells expressing COX1 and COX2 after 24 hrs by MTT assay; assay type: functional; outline: as §1
Rattus norvegicus [8] = assay: Antiinflammatory activity in rat assessed as reduction of carrageenan-induced paw volume at 0.21 mmol/kg after 1 hr; assay type: functional
Rattus norvegicus [9] = assay: Antiinflammatory activity in rat assessed as reduction of carrageenan-induced PGE2 level in paw exudates at 0.52 mmol/kg by […] (reference value: 82 +/- 2 pg/mg); assay type: functional
HT-29 [10] = assay: Cytotoxicity against human HT-29 cells expressing COX1 and COX2 assessed as lactate dehydrogenase release at IC50 after 2 to 8 hrs; assay type: functional
Outline: (§2)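 HT-29 colon cancer cells were treated with several concentrations for 2, 4, 6, 8 or 24 h. Cytotoxicity was read as LDH release (%) relative to untreated controls.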

Rattus norvegicus [11] = assay: In vivo drug metabolism in carrageenan treated rat assessed as increase of H2S release in plasma by […]; assay type: ADME, organism-based
Outline: (§3)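 Blood was collected at the end of the carrageenan paw edema study from rats given vehicle, the reference or the test compound (0.21 or 0.52 mmol/kg). Plasma NOx and H2S were quantified. Mean ± SEM, four rats per group.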

HT-29 [12] = assay: Cytotoxicity against human HT-29 cells expressing COX1 and COX2 assessed as lactate dehydrogenase release after 2 to 24 hrs; assay type: functional, cell-based; outline: as §2
Rattus norvegicus [13] = assay: Antiinflammatory activity in rat assessed as reduction of carrageenan-induced TNFalpha level in plasma at 0.52 mmol/kg by ELISA; assay type: functional
Rattus norvegicus [14] = assay: Antiinflammatory activity in rat assessed as reduction of carrageenan-induced paw volume at 0.52 mmol/kg after 2 to 6 hrs; assay type: functional
Rattus norvegicus [15] = assay: In vivo drug metabolism in carrageenan treated rat assessed as increase of nitric oxide release in plasma by Griess reaction; assay type: ADME, organism-based; outline: as §3
Rattus norvegicus [16] = assay: Antiinflammatory activity in rat assessed as reduction of carrageenan-induced paw volume at 0.21 mmol/kg after 6 hrs; assay type: functional
HT-29 [17] = assay: Cytotoxicity against human HT-29 cells expressing COX1 and COX2 assessed as lactate dehydrogenase release at IC50 to 4 times IC50; assay type: functional, cell-based; details: TDE = time-dependent effect; outline: as §2
Rattus norvegicus [18] = assay: Antiinflammatory activity in rat assessed as reduction of carrageenan-induced paw volume at 0.21 mmol/kg after 3 hrs; assay type: functional
Rattus norvegicus [19] = assay: Antiinflammatory activity in rat assessed as reduction of carrageenan-induced TNFalpha level in plasma at 0.21 mmol/kg by ELISA; assay type: functional
Rattus norvegicus [20] = assay: Antiinflammatory activity in rat assessed as reduction of carrageenan-induced paw volume at 0.52 mmol/kg after 1 to 2 hrs; assay type: functional
HT-29 [21] = assay: Cytotoxicity against human HT-29 cells expressing COX1 and COX2 assessed as lactate dehydrogenase release at 4 times IC50 after 2 to 8 hrs; assay type: functional; outline: as §2
Rattus norvegicus [22] = species on record: Rattus norvegicus; assay: Antiinflammatory activity in rat assessed as reduction of carrageenan-induced COX2 expression in paw exudates by Western blot analysis; assay type: functional, organism-based
Rattus norvegicus [23] = assay: Antiinflammatory activity in rat assessed as reduction of carrageenan-induced COX1 expression in paw exudates at 0.21 to 0.52 mmol/kg by Western blot analysis; assay type: functional, organism-based
Rattus norvegicus [24] = species on record: Rattus norvegicus; assay: Antiinflammatory activity in rat assessed as reduction of carrageenan-induced paw volume measured after 6 hrs; assay type: functional, organism-based
HT-29 [25] = assay: Cytotoxicity against human HT-29 cells expressing COX1 and COX2 assessed as lactate dehydrogenase release at 4 times IC50 after 24 hrs; assay type: functional; outline: as §2

Structure (SMILES) | IC50 (HCT-15) [µM] | IC50 (LNCaP) [µM] | IC50 (MDA-MB-231) [µM] | IC50 (MIA PaCa-2) [µM] | Activity (Rattus norvegicus [1]) [pg/mg] | IC50 (SK-BR-3) [µM] | IC50 (SW480) [µM] | IC50 (BXPC-3) [µM] | IC50 (Jurkat) [µM] | IC50 (A549) [µM] | IC50 (MCF7) [µM] | IC50 (HT-29 [6]) [µM] | Ratio IC50 (HT-29 [7]) | other results
CC(=O)Oc1ccccc1C(=O)O [ASPIRIN] | > 5000 | > 5000 | > 5000 | > 5000 | 12 | > 5000 | > 5000 | > 5000 | > 5000 | > 5000 | > 5000 |  |  | Activity (Rattus norvegicus [2]): 0.35 mL; Activity (Rattus norvegicus [3]): 200 pg/mL; Activity (Rattus norvegicus [4]): 0.4 mL; Activity (Rattus norvegicus [5]): 0.35 mL
O=C(CCC(=O)Oc1ccccc1C(=O)Oc1ccc(-c2cc(=S)ss2)cc1)OCCCCO[N+](=O)[O-] | 0.09 | 0.1 | 0.085 | 0.102 |  | 0.088 | 0.097 | 0.1 | 0.09 | 0.12 | 0.07 | 0.08 | >60000 | 
O=C(CCCO[N+](=O)[O-])Oc1ccccc1C(=O)Oc1ccc(-c2cc(=S)ss2)cc1 | 0.05 | 0.088 | 0.1 | 0.047 | 42 | 0.075 | 0.06 | 0.057 | 0.1 | 0.05 | 0.28 | 0.048 | 100000 | Activity (Rattus norvegicus [8]): 0.5 mL; Activity (Rattus norvegicus [9]): 21 pg/mg; Activity (HT-29 [10]): 0.5%; Drug metabolism (Rattus norvegicus [11]): Dose-dependent effect; Activity (HT-29 [12]): Dose-dependent effect; Activity (Rattus norvegicus [13]): 40 pg/mL; Activity (Rattus norvegicus [14]): 0.35 mL; Drug metabolism (Rattus norvegicus [15]): Dose-dependent effect; Activity (Rattus norvegicus [16]): 0.4 mL; Activity (HT-29 [17]): tde; Activity (Rattus norvegicus [18]): 0.6 mL; Activity (Rattus norvegicus [19]): 55 pg/mL; Activity (Rattus norvegicus [20]): 0.45 mL; Activity (HT-29 [21]): 1%; inhibition (Rattus norvegicus [22]): Dose-dependent effect; inhibition (Rattus norvegicus [23]): Active; Activity (Rattus norvegicus [24]): Dose-dependent effect; Activity (HT-29 [25]): <10%
NC(=S)c1ccc(OC(=O)c2ccccc2OC(=O)CCCO[N+](=O)[O-])cc1 | 5.9 | 4.3 | 6 | 4.8 |  | 6.5 | 5.3 | 5.5 | 7 | 6.5 | 5.7 | 7.5 | >600 | 
O=C(CCCC[C@@H]1CCSS1)Oc1ccccc1C(=O)OCCCCO[N+](=O)[O-] | 0.52 | 0.5 | 0.8 | 0.8 |  | 0.55 | 0.6 | 0.7 | 0.24 | 0.3 | 0.28 | 0.3 | >16000 | 
